Laboratory results reported in ChEMBL document CHEMBL1828568, “Novel imaging agents for β-amyloid plaque based on the N-benzoylindole core” (Bioorg Med Chem Lett, 2011).

How the values were obtained:
[1] = Displacement of [125I]TZDM from amyloid beta (1 to 40) aggregates after 2 hrs by gamma counting
Outline: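 Competition binding against [125I]TZDM as radiolabeled standard, using Aβ1–40 aggregates; run in triplicate, results as mean ± SD.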

[2] = Binding affinity to amyloid beta fibrils
Outline: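 Competitive binding to Aβ1–40 aggregates, with [125I]TZDM as the radiolabeled reference ligand displaced by unlabeled test compound. Run in triplicate and reported as mean ± SD.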

## COc1ccc(/C=C/C(=O)n2ccc3cc(I)ccc32)cc1
[1]
  Ki: 10.2 nM

## CC(C)Cc1ccc([C@H](C)C(=O)O)cc1 [DEXIBUPROFEN]
[2]
  Ki: 44.4 nM

## CC(C)Cc1ccc([C@@H](C)C(=O)O)cc1 [(R)-IBUPROPHEN]
[2]
  Ki: 11.3 nM
